Assay results taken from ChEMBL document CHEMBL1140412, “F-18 stilbenes as PET imaging agents for detecting beta-amyloid plaques in the brain” (J Med Chem, 2005).
Each block holds one compound with its values, some of them ahead of it.

Columns and labels:
[1] = molecular target: Amyloid-beta precursor protein (Homo sapiens, UniProt P05067); assay: Inhibition constant for I-125-IMPY binding to amyloid plaques in Alzheimers disease brain homogenates; type: tissue-based
How it was run: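 Competition binding in pooled postmortem AD cortical homogenates (dissected gray/white matter, ~100 mg wet tissue/ml PBS pH 7.4; 20-50 μg per tube). [¹²⁵I]IMPY at 0.04-0.06 nM; inhibitors 10^-5-10^-10 M in PBS with 0.1% BSA. Nonspecific binding with 600 nM IMPY. Incubated 2 hr at 37°C, GF/B filtration, PBS washes, gamma counting. Ki from nonlinear regression.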

[2] = Biodistribution in ICR mouse lung 1 hr after iv injection of [18F]-compound in 0.1% bovine serum albumin solution, n = 3; type: ADME, organism-based; settings: in vivo
How it was run: (§1)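 Male ICR mice (22-25 g) under isoflurane anesthesia received 0.15 mL of 0.1% BSA solution containing 5-10 μCi [¹⁸F]tracer by tail-vein injection; n = 3 per time point. Killed by cervical dislocation, organs removed, weighed and gamma-counted. %dose/g derived from sample counts vs. diluted initial dose; blood total activity assumed as 7% of body weight. Mean ± SD.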

[3] = Biodistribution in ICR mouse lung 2 min. after iv injection of [18F]-compound in 0.1% bovine serum albumin solution, n = 3; type: ADME, organism-based; settings: in vivo; how it was run: as §1
[4] = Biodistribution in ICR mouse brain 2 min. after iv injection of [18F]-compound in 0.1% bovine serum albumin solution, n = 3; type: ADME, organism-based; settings: in vivo; how it was run: as §1
[5] = Biodistribution in ICR mouse spleen 2 hr after iv injection of [18F]-compound in 0.1% bovine serum albumin solution, n = 3; type: ADME, organism-based; settings: in vivo; how it was run: as §1
[6] = Biodistribution in ICR mouse skin 2 min. after iv injection of [18F]-compound in 0.1% bovine serum albumin solution, n = 3; type: ADME, organism-based, Zone of skin; settings: in vivo; how it was run: as §1
[7] = Biodistribution in ICR mouse kidney 30 min. after iv injection of [18F]-compound in 0.1% bovine serum albumin solution, n = 3; type: ADME, organism-based; settings: in vivo, 0.5 h; how it was run: as §1
[8] = Biodistribution in ICR mouse liver 1 hr after iv injection of [18F]-compound in 0.1% bovine serum albumin solution, n = 3; type: ADME, organism-based; settings: in vivo; how it was run: as §1
[9] = Biodistribution in ICR mouse brain 1 hr after iv injection of [18F]-compound in 0.1% bovine serum albumin solution, n = 3; type: ADME, organism-based; settings: in vivo; how it was run: as §1
[10] = Biodistribution in ICR mouse blood 2 hr after iv injection of [18F]-compound in 0.1% bovine serum albumin solution, n = 3; type: ADME, organism-based; settings: in vivo; how it was run: as §1
[11] = Biodistribution in ICR mouse brain 2 hr after iv injection of [18F]-compound in 0.1% bovine serum albumin solution, n = 3; type: ADME, organism-based; settings: in vivo; how it was run: as §1
[12] = Biodistribution in ICR mouse spleen 2 min. after iv injection of [18F]-compound in 0.1% bovine serum albumin solution, n = 3; type: ADME, organism-based; settings: in vivo; how it was run: as §1
[13] = Biodistribution in ICR mouse lung 2 hr after iv injection of [18F]-compound in 0.1% bovine serum albumin solution, n = 3; type: ADME, organism-based; settings: in vivo; how it was run: as §1
[14] = Biodistribution in ICR mouse kidney 2 hr after iv injection of [18F]-compound in 0.1% bovine serum albumin solution, n = 3; type: ADME, organism-based; settings: in vivo; how it was run: as §1
[15] = Biodistribution in ICR mouse blood 30 min. after iv injection of [18F]-compound in 0.1% bovine serum albumin solution, n = 3; type: ADME, organism-based; settings: in vivo, 0.5 h; how it was run: as §1
[16] = Biodistribution in ICR mouse liver 2 min. after iv injection of [18F]-compound in 0.1% bovine serum albumin solution, n = 3; type: ADME, organism-based; settings: in vivo; how it was run: as §1
[17] = Biodistribution in ICR mouse bone 1 hr after iv injection of [18F]-compound in 0.1% bovine serum albumin solution, n = 3; type: ADME, organism-based, Bone element; settings: in vivo; how it was run: as §1
[18] = Biodistribution in ICR mouse liver 30 min. after iv injection of [18F]-compound in 0.1% bovine serum albumin solution, n = 3; type: ADME, organism-based; settings: in vivo, 0.5 h; how it was run: as §1
[19] = Biodistribution in ICR mouse spleen 30 min. after iv injection of [18F]-compound in 0.1% bovine serum albumin solution, n = 3; type: ADME, organism-based; settings: in vivo, 0.5 h; how it was run: as §1
[20] = Biodistribution in ICR mouse skin 30 min. after iv injection of [18F]-compound in 0.1% bovine serum albumin solution, n = 3; type: ADME, organism-based, Zone of skin; settings: in vivo, 0.5 h; how it was run: as §1
[21] = Biodistribution in ICR mouse heart 2 hr after iv injection of [18F]-compound in 0.1% bovine serum albumin solution, n = 3; type: ADME, organism-based; settings: in vivo; how it was run: as §1
[22] = Biodistribution in ICR mouse blood 1 hr after iv injection of [18F]-compound in 0.1% bovine serum albumin solution, n = 3; type: ADME, organism-based; settings: in vivo; how it was run: as §1
[23] = Biodistribution in ICR mouse heart 2 min. after iv injection of [18F]-compound in 0.1% bovine serum albumin solution, n = 3; type: ADME, organism-based; settings: in vivo; how it was run: as §1
[24] = Biodistribution in ICR mouse blood 2 min. after iv injection of [18F]-compound in 0.1% bovine serum albumin solution, n = 3; type: ADME, organism-based; settings: in vivo; how it was run: as §1
[25] = Biodistribution in ICR mouse brain 30 min. after iv injection of [18F]-compound in 0.1% bovine serum albumin solution, n = 3; type: ADME, organism-based; settings: in vivo, 0.5 h; how it was run: as §1
[26] = Biodistribution in ICR mouse spleen 1 hr after iv injection of [18F]-compound in 0.1% bovine serum albumin solution, n = 3; type: ADME, organism-based; settings: in vivo; how it was run: as §1
[27] = Biodistribution in ICR mouse liver 2 hr after iv injection of [18F]-compound in 0.1% bovine serum albumin solution, n = 3; type: ADME, organism-based; settings: in vivo; how it was run: as §1
[28] = Biodistribution in ICR mouse heart 30 min. after iv injection of [18F]-compound in 0.1% bovine serum albumin solution, n = 3; type: ADME, organism-based; settings: in vivo, 0.5 h; how it was run: as §1
[29] = Biodistribution in ICR mouse kidney 2 min. after iv injection of [18F]-compound in 0.1% bovine serum albumin solution, n = 3; type: ADME, organism-based; settings: in vivo; how it was run: as §1
[30] = Biodistribution in ICR mouse bone 2 hr after iv injection of [18F]-compound in 0.1% bovine serum albumin solution, n = 3; type: ADME, organism-based, Bone element; settings: in vivo; how it was run: as §1
[31] = Biodistribution in ICR mouse skin 2 hr after iv injection of [18F]-compound in 0.1% bovine serum albumin solution, n = 3; type: ADME, organism-based, Zone of skin; settings: in vivo; how it was run: as §1
[32] = Biodistribution in ICR mouse kidney 1 hr after iv injection of [18F]-compound in 0.1% bovine serum albumin solution, n = 3; type: ADME, organism-based; settings: in vivo; how it was run: as §1
[33] = Biodistribution in ICR mouse muscle 2 min. after iv injection of [18F]-compound in 0.1% bovine serum albumin solution, n = 3; type: ADME, organism-based, Muscle tissue; settings: in vivo; how it was run: as §1
[34] = Biodistribution in ICR mouse bone 2 min. after iv injection of [18F]-compound in 0.1% bovine serum albumin solution, n = 3; type: ADME, organism-based, Bone element; settings: in vivo; how it was run: as §1
[35] = Biodistribution in ICR mouse muscle 2 hr after iv injection of [18F]-compound in 0.1% bovine serum albumin solution, n = 3; type: ADME, organism-based, Muscle tissue; settings: in vivo; how it was run: as §1
[36] = Biodistribution in ICR mouse muscle 1 hr after iv injection of [18F]-compound in 0.1% bovine serum albumin solution, n = 3; type: ADME, organism-based, Muscle tissue; settings: in vivo; how it was run: as §1
[37] = Biodistribution in ICR mouse bone 30 min. after iv injection of [18F]-compound in 0.1% bovine serum albumin solution, n = 3; type: ADME, organism-based, Bone element; settings: in vivo, 0.5 h; how it was run: as §1
[38] = Biodistribution in ICR mouse muscle 30 min. after iv injection of [18F]-compound in 0.1% bovine serum albumin solution, n = 3; type: ADME, organism-based, Muscle tissue; settings: in vivo, 0.5 h; how it was run: as §1
[39] = Biodistribution in ICR mouse skin 1 hr after iv injection of [18F]-compound in 0.1% bovine serum albumin solution, n = 3; type: ADME, organism-based, Zone of skin; settings: in vivo; how it was run: as §1
[40] = Biodistribution in ICR mouse heart 1 hr after iv injection of [18F]-compound in 0.1% bovine serum albumin solution, n = 3; type: ADME, organism-based; settings: in vivo; how it was run: as §1
[41] = Biodistribution in ICR mouse lung 30 min. after iv injection of [18F]-compound in 0.1% bovine serum albumin solution, n = 3; type: ADME, organism-based; settings: in vivo, 0.5 h; how it was run: as §1

Sequence of Amyloid-beta precursor protein (P05067 whole entry): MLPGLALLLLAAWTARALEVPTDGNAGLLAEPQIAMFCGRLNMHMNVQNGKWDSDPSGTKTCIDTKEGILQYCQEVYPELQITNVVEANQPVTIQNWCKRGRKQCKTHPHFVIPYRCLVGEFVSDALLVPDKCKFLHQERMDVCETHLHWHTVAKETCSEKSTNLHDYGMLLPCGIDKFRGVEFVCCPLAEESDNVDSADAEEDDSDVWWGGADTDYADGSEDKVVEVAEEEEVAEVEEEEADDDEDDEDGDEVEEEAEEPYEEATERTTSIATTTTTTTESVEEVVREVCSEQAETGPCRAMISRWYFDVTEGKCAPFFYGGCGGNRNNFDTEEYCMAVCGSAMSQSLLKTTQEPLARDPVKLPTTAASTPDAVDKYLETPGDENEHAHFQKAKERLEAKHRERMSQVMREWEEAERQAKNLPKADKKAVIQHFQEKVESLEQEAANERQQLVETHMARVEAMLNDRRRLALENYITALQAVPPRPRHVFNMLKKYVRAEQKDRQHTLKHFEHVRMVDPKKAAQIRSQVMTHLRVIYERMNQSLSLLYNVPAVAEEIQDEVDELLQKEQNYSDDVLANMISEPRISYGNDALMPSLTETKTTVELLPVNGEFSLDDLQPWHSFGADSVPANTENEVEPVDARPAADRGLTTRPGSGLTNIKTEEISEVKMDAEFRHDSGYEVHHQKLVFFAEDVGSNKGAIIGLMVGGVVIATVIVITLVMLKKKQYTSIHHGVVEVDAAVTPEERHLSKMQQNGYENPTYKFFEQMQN

SMILES: CN(C)c1ccc(/C=C/c2ccc(OCC3COC(C)(C)OC3)cc2)cc1
Ki [1]: 59 nM

SMILES: CNc1ccc(/C=C/c2ccc(OCC(CO)C[18F])cc2)cc1 (stereo not given)
Biodistribution [2]: 7.51 %Dose/g
Biodistribution [3]: 26.13 %Dose/g
Biodistribution [4]: 9.75 %Dose/g
Biodistribution [5]: 1.22 %Dose/g
Biodistribution [6]: 0.92 %Dose/g
Biodistribution [7]: 4.13 %Dose/g
Biodistribution [8]: 14.58 %Dose/g
Biodistribution [9]: 0.72 %Dose/g
Biodistribution [10]: 0.78 %Dose/g
Biodistribution [11]: 0.31 %Dose/g
Biodistribution [12]: 5.01 %Dose/g
Biodistribution [13]: 4.15 %Dose/g
Biodistribution [14]: 1.5 %Dose/g
Biodistribution [15]: 2.47 %Dose/g
Biodistribution [16]: 20.61 %Dose/g
Biodistribution [17]: 5.3 %Dose/g
Ki [1]: 5 nM
Biodistribution [18]: 19.6 %Dose/g
Biodistribution [19]: 2.41 %Dose/g
Biodistribution [20]: 1.49 %Dose/g
Biodistribution [21]: 0.65 %Dose/g
Biodistribution [22]: 1.82 %Dose/g
Biodistribution [23]: 7.49 %Dose/g
Biodistribution [24]: 2.6 %Dose/g
Biodistribution [25]: 1.7 %Dose/g
Biodistribution [26]: 1.37 %Dose/g
Biodistribution [27]: 8.14 %Dose/g
Biodistribution [28]: 2.06 %Dose/g
Biodistribution [29]: 11.7 %Dose/g
Biodistribution [30]: 7.76 %Dose/g
Biodistribution [31]: 0.57 %Dose/g
Biodistribution [32]: 3.06 %Dose/g
Biodistribution [33]: 0.74 %Dose/g
Biodistribution [34]: 1.53 %Dose/g
Biodistribution [35]: 0.41 %Dose/g
Biodistribution [36]: 0.85 %Dose/g
Biodistribution [37]: 2.13 %Dose/g
Biodistribution [38]: 1.31 %Dose/g
Biodistribution [39]: 1.22 %Dose/g
Biodistribution [40]: 1.54 %Dose/g
Biodistribution [41]: 8.9 %Dose/g

Further compounds by falling Ki [1], results first:

Ki [1]: 150 nM
SMILES: Cc1ccc(S(=O)(=O)OCC(CO)COc2ccc(/C=C/c3ccc(N(C)C)cc3)cc2)cc1 (stereo not given)

Ki [1]: 95 nM
SMILES: Nc1ccc(/C=C/c2ccc(O)cc2)cc1

Ki [1]: 32.5 nM
SMILES: CNc1ccc(/C=C/c2ccc(OCC(CO)CO)cc2)cc1
